Reference: ChEMBL document CHEMBL4477211, “Synthesis and Investigation of Tetrahydro-β-carboline Derivatives as Inhibitors of the Breast Cancer Resistance Protein (ABCG2)” (J Med Chem, 2016)

Assays:
ABCB1 = ABCB1 (Homo sapiens, UniProt P08183); experiment: Inhibition of ABCB1 in human A2780/ADR cells assessed as reduction in calcein AM efflux at 10 uM pre-incubated for 30 mins before calcein AM addition and measured for 60 mins by microplate reader analysis relative to control; assay type: cell-based; conditions: probe calcein AM
Chain of ABCB1 (P08183 whole entry): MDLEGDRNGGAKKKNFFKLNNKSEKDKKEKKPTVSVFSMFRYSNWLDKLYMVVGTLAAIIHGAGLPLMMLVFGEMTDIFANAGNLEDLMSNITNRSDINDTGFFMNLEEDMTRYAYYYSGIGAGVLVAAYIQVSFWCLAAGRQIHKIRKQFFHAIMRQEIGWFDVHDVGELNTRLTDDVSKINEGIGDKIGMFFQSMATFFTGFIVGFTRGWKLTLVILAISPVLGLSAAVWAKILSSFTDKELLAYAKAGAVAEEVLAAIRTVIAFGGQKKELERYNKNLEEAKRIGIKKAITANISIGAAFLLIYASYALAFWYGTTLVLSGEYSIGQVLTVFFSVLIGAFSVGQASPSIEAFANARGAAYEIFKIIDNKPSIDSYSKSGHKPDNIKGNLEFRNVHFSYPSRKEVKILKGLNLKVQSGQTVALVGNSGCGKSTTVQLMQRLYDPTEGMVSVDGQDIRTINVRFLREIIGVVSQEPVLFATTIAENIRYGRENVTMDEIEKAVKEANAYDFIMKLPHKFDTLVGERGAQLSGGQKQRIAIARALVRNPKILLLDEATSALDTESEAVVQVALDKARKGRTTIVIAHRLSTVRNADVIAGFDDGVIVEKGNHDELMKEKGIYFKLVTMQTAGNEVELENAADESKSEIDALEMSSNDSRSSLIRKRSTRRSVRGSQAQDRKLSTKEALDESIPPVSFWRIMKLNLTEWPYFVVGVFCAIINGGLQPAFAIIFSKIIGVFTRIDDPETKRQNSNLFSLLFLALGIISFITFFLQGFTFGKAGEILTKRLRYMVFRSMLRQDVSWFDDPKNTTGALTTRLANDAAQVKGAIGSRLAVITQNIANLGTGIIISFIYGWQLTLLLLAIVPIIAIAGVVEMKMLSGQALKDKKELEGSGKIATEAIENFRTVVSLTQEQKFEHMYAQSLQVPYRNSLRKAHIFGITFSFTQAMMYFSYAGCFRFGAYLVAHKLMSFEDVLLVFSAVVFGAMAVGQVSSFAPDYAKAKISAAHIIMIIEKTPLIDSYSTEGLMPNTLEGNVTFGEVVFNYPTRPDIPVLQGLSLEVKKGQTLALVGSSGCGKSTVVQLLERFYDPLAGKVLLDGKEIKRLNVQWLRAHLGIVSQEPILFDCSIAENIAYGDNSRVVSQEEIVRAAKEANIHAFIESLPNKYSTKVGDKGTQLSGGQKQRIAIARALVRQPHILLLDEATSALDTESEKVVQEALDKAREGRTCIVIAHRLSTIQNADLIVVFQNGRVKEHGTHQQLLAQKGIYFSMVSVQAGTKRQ
Outline: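 Compound at 10 µM pre-incubated 30 min at 37 °C. Calcein AM added from 3.125 µM solution. Fluorescence (ex 485/em 520 nm) read every 60 s for 60 min.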

[1] = biological target: T1, Broad substrate specificity ATP-binding cassette transporter ABCG2 (Homo sapiens, UniProt Q9UNQ0); experiment: Inhibition of human ABCG2 expressed in MDCK2 cells assessed as reduction in Hoechst 33342 efflux pre-incubated for 30 mins before Hoechst 33342 addition and measured for 120 mins by microplate reader analysis; assay type: cell-based; conditions: read-out: IC50
T1 sequence (Q9UNQ0 whole entry): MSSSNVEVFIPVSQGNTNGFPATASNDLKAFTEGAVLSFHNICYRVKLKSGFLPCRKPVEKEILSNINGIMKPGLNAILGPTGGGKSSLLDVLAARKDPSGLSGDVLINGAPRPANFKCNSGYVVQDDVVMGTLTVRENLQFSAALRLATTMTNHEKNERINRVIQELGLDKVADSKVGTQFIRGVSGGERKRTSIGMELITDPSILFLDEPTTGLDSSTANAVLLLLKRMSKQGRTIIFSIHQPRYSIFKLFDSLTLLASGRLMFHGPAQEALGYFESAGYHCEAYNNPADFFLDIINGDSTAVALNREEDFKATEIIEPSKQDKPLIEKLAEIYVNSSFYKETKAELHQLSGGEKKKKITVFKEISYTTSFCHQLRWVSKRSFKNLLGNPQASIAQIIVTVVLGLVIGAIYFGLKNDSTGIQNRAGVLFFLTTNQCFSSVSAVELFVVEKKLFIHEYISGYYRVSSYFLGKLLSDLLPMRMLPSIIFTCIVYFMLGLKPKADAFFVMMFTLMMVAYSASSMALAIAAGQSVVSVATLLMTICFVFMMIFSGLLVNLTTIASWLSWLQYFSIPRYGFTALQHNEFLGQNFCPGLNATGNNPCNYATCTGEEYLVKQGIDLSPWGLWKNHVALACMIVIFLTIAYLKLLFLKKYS
Outline: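 Compound dilutions up to 10 µM (from 10 mM DMSO stocks) pre-incubated 30 min at 37 °C. Hoechst 33342 then added from 6 µM solution. Fluorescence (ex 355/em 460 nm) read each 60 s over 120 min.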

[2] = Solubility in pH 7.4 Krebs-HEPES buffer assessed as absorbance value at 10 uM after 2 hrs by UV-visible spectrophotometric analysis relative to control; assay type: physicochemical; conditions: pH 7.4, 2 h
Outline: (§1)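 10 µM test solutions prepared from DMSO stocks as for the Hoechst 33342 assay, in Krebs-HEPES pH 7.4. Absorbance at an absorption peak maximum recorded every 120 s for 2 h at room temperature by UV/visible spectrophotometer.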

[3] = Solubility in pH 7.4 Krebs-HEPES buffer assessed as compound precipitation at 10 uM after 2 hrs by UV-visible spectrophotometric analysis; assay type: physicochemical; conditions: pH 7.4, 2 h; outline: as §1
[4] = biological target: T1, Broad substrate specificity ATP-binding cassette transporter ABCG2; experiment: Inhibition of human ABCG2 expressed in MDCK2 cells assessed as reduction in pheophorbide A efflux pre-incubated for 30 mins before pheophorbide A addition and measured for 120 mins by flow cytometry; conditions: read-out: IC50
[5] = biological target: T1, Broad substrate specificity ATP-binding cassette transporter ABCG2; experiment: Inhibition of human ABCG2 expressed in baculovirus infected Sf9 cell membrane assessed as inhibition of vanadate sensitive basal ATPase activity after 20 mins by colorimetric method
Outline: (§2)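 Cholesterol-loaded membranes from Sf9 cells infected with baculovirus carrying human wild-type ABCG2; 10 µg protein per reaction. Buffer: 40 mM MOPS-Tris pH 7.0, 50 mM KCl, 2 mM DTT, 0.5 mM EGTA-Tris, 5 mM azide, 1 mM ouabain. Started with 3.3 mM MgATP, 20 min at 37 °C, stopped with SDS. Pi measured by molybdate/ascorbate colour at 880 nm against K2HPO4 standard.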

[6] = biological target: T1, Broad substrate specificity ATP-binding cassette transporter ABCG2; experiment: Reversal of human ABCG2-mediated resistance to SN-38 in human ABCG2 expressed MDCK2 cells assessed as reduction in SN-38 GI50 after 72 hrs by MTT assay
[7] = Cytotoxicity against wild-type MDCK2 cells assessed as reduction in cell viability after 72 hrs by MTT assay; assay type: cell-based, Canis lupus familiaris; conditions: dog, wild-type MDCK2 (MDCK-II) cells
Outline: (§3)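 MDCK II cells retrovirally transfected with human ABCG2-GFP cDNA, and wild-type MDCK II, in DMEM with 10% FBS. Seeded at 3 x 10^3 cells/well and attached 6 h at 37 °C, 5% CO2. Compounds up to 100 µM for 72 h. Controls were 10% DMSO and medium. MTT (5 mg/ml) added for 1 h, read at 570 nm minus 690 nm. Data normalised; GI50 from variable-slope sigmoidal fit.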

ABCG2 = biological target: T2, ABCG2 (Homo sapiens, UniProt Q9UNQ0); experiment: Ratio of IC50 for human ABCG2 expressed in baculovirus infected Sf9 cell membrane assessed as inhibition of vanadate sensitive quercetin-stimulated ATPase activity to IC50 for human ABCG2 expressed in baculovirus infected Sf9 cell membrane assessed as inhibition of vanadate sensitive basal ATPase activity; conditions: read-out: Ratio IC50
T2 sequence (Q9UNQ0 whole entry): T1 sequence (Q9UNQ0 whole entry)

[8] = biological target: T1, Broad substrate specificity ATP-binding cassette transporter ABCG2; experiment: Inhibition of human ABCG2 expressed in baculovirus infected Sf9 cell membrane assessed as inhibition of vanadate sensitive ATPase activity at 1 uM after 20 mins by colorimetric method; conditions: sf9, 20 min
[9] = biological target: T1, Broad substrate specificity ATP-binding cassette transporter ABCG2; experiment: Inhibition of human ABCG2 expressed in baculovirus infected Sf9 cell membrane assessed as inhibition of vanadate sensitive quercetin-stimulated ATPase activity after 20 mins by colorimetric method; outline: as §2
[10] = Ratio of GI50 for MDCK2 cells expressing human ABCG2 to IC50 for human ABCG2 expressed in MDCK2 cells
[11] = Cytotoxicity against MDCK2 cells expressing human ABCG2 assessed as reduction in cell viability after 72 hrs by MTT assay; assay type: ADME, cell-based, Canis lupus familiaris; conditions: dog, MDCK2 (MDCK-II) cells expressing human ABCG2; outline: as §3
[12] = Ratio of GI50 for wild-type MDCK2 cells to IC50 for human ABCG2 expressed in MDCK2 cells
[13] = Solubility in pH 7.4 Krebs-HEPES buffer at 10 uM after 2 hrs by UV-visible spectrophotometric analysis; assay type: physicochemical; conditions: pH 7.4, 2 h; outline: as §1

inhibition at 1 h, 10 µM (ABCB1) [%] | IC50 [1] [nM] | Activity [2] [%] | Activity [3] [%] | IC50 [4] [nM] | IC50 [5] [nM] | Activity [6] | inhibition (INH) [8] | IC50 [9] [nM] | solubility [13] | SMILES | GI50 at 72 h [7] [nM] | selectivity ratio (ABCG2) | Ratio [10] | GI50 at 72 h [11] [nM] | Ratio [12]
< 25 | > 10000 | 40 |  |  |  |  |  |  |  | O=C(c1ccccc1)N1CCc2c([nH]c3ccccc23)C1c1ccccc1Br (centres undefined) |  |  |  |  | 
< 25 | > 10000 |  | 80 |  |  |  |  |  |  | O=C(c1ccccc1)N1CCc2c([nH]c3ccccc23)C1c1cccc([N+](=O)[O-])c1 (centres undefined) |  |  |  |  | 
< 25 | 328 |  |  | 365 | 31 | Dose-dependent effect | Active | 262 |  | O=C(c1ccccc1)N1CCc2c([nH]c3ccccc23)C1c1ccc(Cl)c(Cl)c1 (centres undefined) | 7290 | 8.4 | <=20 | 6950 | <=20
< 25 | > 10000 | 40 |  |  |  |  |  |  |  | O=C(c1ccccc1)N1CCc2c([nH]c3ccccc23)C1c1ccccc1Cl (centres undefined) |  |  |  |  | 

Further lines, the compound ahead of its results:

SMILES | inhibition at 1 h, 10 µM (ABCB1) [%] | IC50 [1] [nM] | Activity [2] [%] | Activity [3] [%] | IC50 [4] [nM] | IC50 [5] [nM] | Activity [6] | inhibition (INH) [8] | IC50 [9] [nM] | solubility [13] | GI50 at 72 h [7] [nM] | selectivity ratio (ABCG2) | Ratio [10] | GI50 at 72 h [11] [nM] | Ratio [12]
O=C(c1ccccc1)N1CCc2c([nH]c3ccccc23)C1c1ccc(C(F)(F)F)cc1 (centres undefined) | < 25 | > 10000 |  | 80 |  |  |  |  |  |  |  |  |  |  | 
COc1ccc(C(=O)N2CCc3c([nH]c4ccccc34)C2c2ccc(Cl)c(Cl)c2)cc1 (centres undefined) | < 25 | 233 |  |  | 237 | 26 | Dose-dependent effect | Active | 285 | Soluble | 4830 | 11 | <=20 | 4670 | <=20
COc1cccc(C(=O)N2CCc3c([nH]c4ccccc34)C2c2ccc(Cl)c(Cl)c2)c1 (centres undefined) | < 25 | 238 |  |  | 206 | 38 | Dose-dependent effect | Active | 262 |  | 6550 | 7 | <=20 | 5820 | <=20
